High-throughput results (PubChem BioAssay)
Only some compounds are listed: those with a hit (about 3.3% of all), similar ones and a draw of the others.
PMI act satM6P = increases human PMI activity with near-saturating mannose 6-phosphate. AID 1216. activation factor at 20 µM. coupled PMI enzyme assay, resazurin fluorescence, 20 min; hits give high values; 1 = untreated enzyme, 0 = substrate-free blank. 190,000 compounds, 0.34% hits;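 active = activation factor of 2 or more at 20 µM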
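Test system: Human PMI in coupled enzyme assay | Input: 15 ng/mL PMI | Medium: HEPES-buffered pH 7.4 with magnesium and detergent | Compound: One concentration, 20 µM, in 1% DMSO | Incubation: Enzyme reaction with compound 20 min at room temperature | Detection: Diaphorase-driven resazurin-to-resorufin fluorescence, excitation 544, emission 590 nm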
PMI activator = phosphomannose isomerase (human) activation. P34949. purified human PMI, coupled resazurin fluorescence, 20 min; hits give high values; 1 = vehicle control, 0 substrate-free wells. activation factor at 20 µM. 190,000 compounds, 0.005% hits;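 active = activation factor of 2 or more at 20 µM, relative to plate controls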
ABCB1 inh = blocks JC-1 efflux by human ABCB1 transporter; P08183; CCRF-Adr cells, flow cytometry; inhibition, % at 6.6 µM; 190,000 compounds, 0.067% hits; AID 1326; in the data active = inhibition above about 40%;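 note: 0% = vehicle and 100% = reference inhibitor; higher value means more JC-1 retained so stronger ABCB1 efflux block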
KCC2 mod = modulators of human KCC2 chloride dependent transport; KCC2 cells, thallium flux FluoZin-2 fluorescence; 190,000 compounds, 2.2% hits; B-score of Tl+ flux slope (higher = more flux/activation; lower = inhibition) at 10 µM;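 active = thallium flux slope and its plate-corrected score both differing from the plate sample mean at a set confidence after two filtering rounds, in either direction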;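 note: slope of fluorescence scaled to starting intensity during 10 to 20 s after thallium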
ABCG2 block = inhibitors of human ABCG2 transporter, ABCB1 counter-screen; 190,000 compounds, 0.1% hits; Q9UNQ0; IgMXP3 cells, JC-1 efflux, flow cytometry; inhibition, % at 6.6 µM;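 active = inhibition above 80%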;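 note: 0% = DMSO and 100% = nicardipine control wells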
Target sequence (Q9UNQ0 whole entry, looked up): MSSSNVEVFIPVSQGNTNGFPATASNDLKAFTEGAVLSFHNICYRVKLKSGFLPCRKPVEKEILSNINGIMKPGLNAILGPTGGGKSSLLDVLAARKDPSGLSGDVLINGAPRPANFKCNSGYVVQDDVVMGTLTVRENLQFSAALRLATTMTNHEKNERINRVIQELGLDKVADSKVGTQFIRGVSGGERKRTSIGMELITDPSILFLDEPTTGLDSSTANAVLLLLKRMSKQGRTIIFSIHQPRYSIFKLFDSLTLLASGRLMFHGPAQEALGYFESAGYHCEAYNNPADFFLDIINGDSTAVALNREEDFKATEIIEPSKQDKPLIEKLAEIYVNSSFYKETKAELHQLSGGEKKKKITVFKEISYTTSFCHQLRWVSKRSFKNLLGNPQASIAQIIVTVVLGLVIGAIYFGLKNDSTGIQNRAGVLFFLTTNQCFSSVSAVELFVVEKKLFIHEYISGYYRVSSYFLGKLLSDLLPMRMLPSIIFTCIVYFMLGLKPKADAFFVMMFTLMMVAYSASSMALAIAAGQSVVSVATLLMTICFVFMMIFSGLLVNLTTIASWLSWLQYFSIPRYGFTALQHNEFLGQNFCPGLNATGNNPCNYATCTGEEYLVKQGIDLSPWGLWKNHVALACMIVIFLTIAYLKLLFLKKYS
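material = IgMXP3 (ABCG2) plus far-red-tagged CCRF-Adr (ABCB1) cells | amount = 3 million cells/mL, equal mix of both lines | also added = JC-1 transporter substrate | dosing = one concentration, 6.6 µM final | schedule = 10 min at 25 °C | measured by = flow cytometric JC-1 green MFI at 530 nm | read-out basis = percent efflux inhibition, scaled nicardipine 100% to DMSO 0%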
ROMK primary = modulates human ROMK potassium channel activity; P48048; Tet-inducible ROMK, thallium flux fluorescence; actives lie on both sides; B-score at 10 µM; 130,000 compounds, 2% hits; AID 1918;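 active = signal ratio slope over the read window, or its plate-corrected B-score, at least 3 SD from the plate mean, either direction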;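 note: B-score of the F/F0 ratio slope over 7 to 12 s after thallium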
KCC2 sec1 = confirmation of human KCC2 transport modulators; shares compounds with KCC2 mod; HEK293-KCC2, thallium flux, FluoZin2 fluorescence; hits give high values; normalised thallium flux (F/F0 slope) at 10 µM; 3,700 compounds, 15% hits;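 active = thallium flux slope above the same plate's solvent-only control mean plus 3 SD; inconclusive = the two replicate wells disagree; inactive = no significant difference from solvent-only control wells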
KCC2 bumet counter = thallium flux despite bumetanide block in KCC2 cells, secondary assay 3; shares compounds with KCC2 mod; HEK293-KCC2 + bumetanide/ouabain, thallium flux FluoZin2; hits give high values; normalized thallium flux at 10 µM; 3,700 compounds, 49% hits; AID 1714;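 active = thallium entry rate above the same plate's blocked-transporter control wells by more than 3 SD; inconclusive = the two repeat wells disagree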;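 note: raw slope of fluorescence over initial fluorescence between 10 and 20 s after thallium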
KCC2 sec2 = confirmation of human KCC2 transport modulators. shares compounds with KCC2 mod. normalized thallium flux at 10 µM. HEK293-KCC2, thallium flux FluoZin2 fluorescence; actives lie on both sides; F/F0 rise rate, 10–20 s post-thallium. AID 1715. 3,700 compounds, 23% hits;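 active = thallium flux slope more than 3 SD above or below the plate's solvent-only control mean, mostly below; inconclusive = the two repeat wells disagreed; inactive = no significant shift from solvent-only controls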;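 note: raw slope with 0.1% DMSO as baseline and bumetanide as block control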
HEK293 Tl flux = counter-screen for KCC2 modulators: effect in parental HEK293 cells; shares compounds with KCC2 mod; thallium flux FluoZin2, ouabain; baseline-ratio fluorescence slope, 10–20 s after thallium; thallium flux rate (normalised fluorescence) at 10 µM; 3,700 compounds, 46% hits; AID 1716;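 active = thallium flux rate significantly above the same plate's solvent-only control wells, beyond their mean plus 3 SD; inconclusive = the two replicate wells gave conflicting results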
KCC2 retest ouab = KCC2 (human) modulation, ouabain retest; shares compounds with KCC2 mod; HEK293-KCC2, thallium flux FluoZin2 fluorescence; bidirectional: low = inhibitor, high = activator; raw Tl+ flux slope (below DMSO = inhibition, above = activation) at 10 µM; 3,700 compounds, 48% hits;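 active = thallium flux slope beyond 3 SD from same-plate DMSO control mean in most replicates, usually higher, sometimes lower; inconclusive = repeat tests gave conflicting results; inactive = no significant difference from controls in most replicates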;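 note: slope of initial-normalized fluorescence between seconds 10 and 20 after thallium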
HEK counter2 = acts in parental HEK cells, second KCC2 counter-screen. shares compounds with KCC2 mod. HEK293 parental, thallium flux FluoZin-2 fluorescence slope. thallium flux slope at 10 µM. 3,700 compounds, 33% hits. AID 1718;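 active = thallium flux slope above the same plate's solvent-control mean plus 3 SD in both duplicate wells; inconclusive = duplicate wells that disagreed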;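 note: run without ouabain in cells lacking the KCC2 cotransporter; slope of fluorescence scaled to its starting value between 10 and 20 s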
The depositor's hits bear a star; ? = inconclusive; nt = no result given.

SMILES	PMI act satM6P	PMI activator	ABCB1 inh	KCC2 mod	ABCG2 block	ROMK primary	KCC2 sec1	KCC2 bumet counter	KCC2 sec2	HEK293 Tl flux	KCC2 retest ouab	HEK counter2
Cc1ccc(C)c(NC(=S)NNC(=O)c2csc(C)c2C)c1	1.1	1.1	0.5	11.4*	-2.6	nt	0.0161*	0.0406*	0.0382	0.0398*	0.0421*	0.015*
CCn1c(-c2cc(-c3ccc(C)c(C)c3)nc3ccccc23)n[nH]c1=S	0.9	0.9	-1.5	1.31	-5.0	0.276	nt	nt	nt	nt	nt	nt
CC1Cc2ccccc2N1CC(=O)Nc1ccc(S(=O)(=O)N(C)C)cc1 (centres undefined)	nt	nt	nt	-3.87*	nt	nt	0.00831	0.00696	0.0287	0.00763	0.0222	?
COc1cc(CCC(=O)Nc2ccc(S(=O)(=O)NC3=NCCCCC3)cc2)cc(OC)c1OC	1	0.9	0.0	0.518	0.8	0.494	nt	nt	nt	nt	nt	nt
CCCS(=O)(=O)N1CCC(C(=O)NCCC(C)C)CC1	1	1	0.2	0.41	0.6	-0.458	nt	nt	nt	nt	nt	nt
O=C(NC(=S)NNC(=O)[C@H]1C[C@@H]1c1ccccc1)c1cccc(F)c1	nt	nt	nt	67.4*	nt	nt	0.00873	0.086*	0.0599*	0.0608*	0.0673*	0.0502*
CCOC(=O)C(=O)c1csc(NC(=O)CCSc2ccc(C)cc2)n1	1.1	1.1	1.5	0.122	24.6	0.00613	nt	nt	nt	nt	nt	nt
Oc1c(C(c2ccccc2Cl)N2CCCC2)ccc2cccnc12 (centres undefined)	0.9	0.7	-0.6	2.86*	-1.9	nt	0.0169	0.00849*	0.0301	0.00998*	0.0179	0.013*
O=[N+]([O-])c1ccccc1Sc1nccn1Cc1ccccc1	1	1	0.0	-4.18*	1.8	nt	0.00678	0.0046	0.0326	?	0.0135*	0.0107
CNC(=S)N/N=C/c1c(C)cccc1Cl	nt	nt	nt	4.4*	nt	nt	0.00936	0.0174*	0.0283	0.00854*	?	0.00966
COc1cc(OC)cc(-c2nnc(SCC(=O)Nc3cccc(C(=O)O)c3)s2)c1	1	1	-0.2	-0.201	-0.5	0.137	nt	nt	nt	nt	nt	nt
Nc1nnnn1/N=C/c1cccc(OCc2ccccc2Cl)c1	1	1	0.1	-0.643	1.1	-0.286	nt	nt	nt	nt	nt	nt
CSc1nc2sc3c(c2c(=O)n1C1CCCCC1)CCN(C)C3	0.9	0.8	0.2	0.322	1.5	-0.354	0.0159	0.00391	0.0311	0.00791	0.0162	0.0102
CN(Cc1cn[nH]c1-c1ccc(-c2ccccc2)cc1)CC1CCOCC1	nt	nt	nt	0.778	nt	nt	nt	nt	nt	nt	nt	nt
O=C(NC1CCCC1)c1sc(=S)n2c1[nH]c(=O)c1ccccc12	0.9	1	-0.2	23.8*	0.4	-1.42	0.0155*	0.0522*	0.0301	0.0243*	0.0451*	0.0136*
CS(=O)(=O)C1=NSC2=NC(=O)/C(=C\c3cccn3-c3ccccc3Cl)C(=N)N21	1.1	1.2	-0.5	-5.14*	-2.0	-0.613	0.00678	0.00476	0.0228*	0.00529*	0.0136*	?
O=C(Nc1ccccn1)C(NS(=O)(=O)c1cccc2nsnc12)c1ccccc1 (centres undefined)	0.9	1	1.0	nt	6.3	-3.05	nt	nt	nt	nt	nt	nt
Cc1ccc(C(C(=O)NC(C)(C)C)N(Cc2ccco2)C(=O)CCC(=O)Nc2nccs2)cc1 (centres undefined)	nt	nt	nt	0.0745	nt	nt	nt	nt	nt	nt	nt	nt
Cc1ccc(-c2cc(C(F)F)n3ncc(C(=O)N4CCN5CCCC5C4)c3n2)cc1 (centres undefined)	1	1	0.6	-1.25	2.9	nt	nt	nt	nt	nt	nt	nt
COc1ccc(-c2nnc3n(CCc4ccccc4)c(=O)c4ccccc4n23)cc1OC	1.1	1.1	3.8	4.43*	3.4	nt	0.00878	0.017*	0.0284	0.00966*	?	?
O=C(N/N=C/c1ccccn1)c1sc2ccccc2c1Cl	nt	nt	nt	153*	nt	nt	0.00907*	0.11*	0.0541*	0.102*	0.089*	0.0816*
CCOC(=O)C1CCCN(c2c(NCCCN(CC)c3ccccc3)c(=O)c2=O)C1 (centres undefined)	0.8	0.8	-5.7	4.57*	-1.8	-0.602	0.00916	0.00664	0.0292	0.00677	0.05	0.0102
C/C(=N\NC(=O)c1c(Br)c(C)nn1C)c1cccc(NC(=O)C2CCC2)c1	1.1	1.1	0.1	-5.16*	0.7	nt	0.00553	0.0047	0.0268	0.00706	0.0166	0.00962
COc1ccc(NC(=S)N(C)CC2COc3ccccc3O2)cc1 (centres undefined)	1	1	1.0	-0.154	9.3	0.502	nt	nt	nt	nt	nt	nt
S=C(Nc1ccccc1Cl)NC1CCN(Cc2ccccc2)CC1	1	0.9	0.1	-2.74	-0.1	nt	nt	nt	nt	nt	nt	nt
SMILES	PMI act satM6P	PMI activator	ABCB1 inh	KCC2 mod	ABCG2 block	ROMK primary	KCC2 sec1	KCC2 bumet counter	KCC2 sec2	HEK293 Tl flux	KCC2 retest ouab	HEK counter2
Cc1ccc(C(=O)N/C(=C\c2ccc(-c3ccc(Cl)cc3)o2)C(=O)NCCCN(C)C)cc1	1	1	0.1	-0.466	0.4	-2.78	nt	nt	nt	nt	nt	nt
CO/N=C(\Cn1ncc(N2CCCC2)c(Cl)c1=O)c1ccc(Cl)cc1	1	1	1.8	-1.42	9.9	-0.858	nt	nt	nt	nt	nt	nt
O=[N+]([O-])c1ccc(-c2n(-c3ccccn3)c3ccccc3[n+]2-c2ccccn2)cc1	nt	nt	nt	-0.845	nt	nt	nt	nt	nt	nt	nt	nt
CC(C)=C(NC(=O)c1ccccc1)C(=O)Nc1ccc(C(=O)O)cc1	nt	nt	nt	0.436	nt	nt	nt	nt	nt	nt	nt	nt
Cc1ccc(NCc2nnc(SCC(=O)N3c4ccccc4Sc4ccccc43)o2)c(C)c1	0.9	0.8	2.1	-0.516	7.0	0.462	nt	nt	nt	nt	nt	nt
O=C(CCC1N=C2c3ccccc3N=C(SCc3ccc(F)cc3)N2C1=O)NCc1ccco1 (centres undefined)	1	0.9	1.6	-0.352	3.2	-0.813	nt	nt	nt	nt	nt	nt
N#C/C(=N\O)c1nc2ccccc2s1	0.9	0.9	0.2	-0.225	1.9	0.534	nt	nt	nt	nt	nt	nt
N#C/C(=C(/O)COc1ccccc1)c1nc2ccccc2s1	1.1	1.1	-0.3	-5.44*	0.7	0.0285	?	0.00465	0.0222*	0.00771	0.0169	0.0103
